The subject of series [1] is Human immunodeficiency virus 1. Nature of the series: Inhibition of HIV1 viral replication infected in human PBMC cells assessed as viral p24Ag concentration after 7 days postinfection by ELISA relative to untreated control. Format: functional. The essentials:
(§1)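 HIV-1 Ba-L (R5-tropic, subtype B) grown in PHA-activated donor PBMCs. PBMCs stimulated 2–3 days with 5 μg/mL PHA, then kept with 5 U/mL IL-2. Cells plated at 2 × 10⁵/well in triplicate with a range of compound concentrations. After 7 days at 37 °C, 5% CO₂, supernatant p24 measured by capture ELISA. EC₅₀ derived against untreated infected cells.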

The subject of series [2] is Human immunodeficiency virus 1. Briefly: Inhibition of HIV1 viral replication infected in human PBMC cells assessed as viral p24Ag concentration after 7 days postinfection by ELISA. It counts as functional, organism-based. The note with it: Human immunodeficiency virus 1, PBMC, 168 h. The essentials:
as §1

Series [3] in a line: Cytotoxicity against human PBMC by XTT assay. As to conditions: PBMC (peripheral blood mononuclear cells). It counts as cell-based. The essentials:
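PBMCs held in RPMI 1640 with 10% heat-inactivated FBS, penicillin, streptomycin, 2 mM glutamine and 10 mM HEPES. Activated with 5 µg/mL PHA for 2–3 days, then kept with 5 U/mL IL-2. Cells exposed to a range of concentrations. Viability read by XTT, OD 450 nm 2 h after addition. CC50 is the concentration giving 50% viability loss versus untreated controls.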
(In general: Formazan colour is commonly taken as a measure of viable cells.)

A short description of series [4]: Selectivity index, ratio of CC50 for human PBMC cells to EC50 for HIV1. It counts as toxicity, cell-based. The note with it: read-out: Ratio CC50/EC50. The essentials:
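Ratio of PBMC CC50 to anti-HIV-1 EC50. Both were measured in PHA-activated, IL-2-maintained PBMCs. For EC50, cells were infected with Ba-L isolate (R5-tropic, subtype B), plated at 2 × 10⁵ cells/well in triplicate and treated with various concentrations for 7 days at 37 °C, 5% CO2. Supernatant p24 was measured by capture ELISA against untreated infected cells. CC50 came from XTT viability.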

With `O=C(O)c1cn(Cc2ccccc2)c2ccc(Cl)cc2c1=O`, in series [1], the “inhibition (INH)” value is 29%. Also, the EC50 in series [2] came to 86 µM. The compound also registered a CC50 in series [3] of 1890 µM. The selectivity ratio in series [4] is 22.

Take `O=C(NCc1ccccc1)c1cn(COCCO)c2ccc(Cl)cc2c1=O`: the “inhibition (INH)” value in series [1] is reported as 98%. The EC50 in series [2] amounted to 4.5 µM. For the same compound, it took 3200 µM to reach half-maximal cytotoxicity in series [3] (CC50). Also, the selectivity ratio in series [4] turned out to be 711.

Turning to `O=C(NCc1ccccc1)c1c[nH]c2ccc(Cl)cc2c1=O`, the “inhibition (INH)” value in series [1] came to 47%. In addition, the EC50 in series [2] worked out at 53 µM. The compound also returned a CC50 in series [3] of 1400 µM. Moreover, in series [4], the selectivity ratio was found to be 26.

In the case of `CCOC(=O)c1c[nH]c2ccc(Cl)cc2c1=O`, the “inhibition (INH)” value in series [1] was found to be 58%. In addition, the EC50 in series [2] stood at 43 µM. Besides, it took 1660 µM to reach half-maximal cytotoxicity in series [3] (CC50). Moreover, the selectivity ratio in series [4] is 39.

On to `CCOC(=O)c1cn(COCCO)c2ccc(Cl)cc2c1=O`, for which the “inhibition (INH)” value in series [1] was 45%. Besides, the EC50 in series [2] came out at 50 µM. In series [3], this compound registered a CC50 of 1800 µM. Besides, the selectivity ratio in series [4] amounted to 36.

On to `CCOC(=O)c1cn(Cc2ccccc2)c2ccc(Cl)cc2c1=O`, for which, in series [1], the “inhibition (INH)” value is listed as 24%. In series [2], the EC50 worked out at 104 µM. The same compound returned a CC50 in series [3] of 1840 µM. In addition, the selectivity ratio in series [4] came out at 18.

For the compound `NNC(=O)c1cn(COCCO)c2ccc(F)cc2c1=O`, the “inhibition (INH)” value in series [1] stood at 96%. For the same compound, the EC50 in series [2] came out at 3.3 µM. Also, the half-maximal cytotoxic concentration (CC50) in series [3] was 909 µM. In series [4], the selectivity ratio is 275.

In the case of `O=C(O)c1cn([C@@H]2O[C@H](CO)[C@@H](O)[C@H]2O)c2ccc(Cl)cc2c1=O`, the “inhibition (INH)” value in series [1] is recorded as 99%. Further, in series [2], the EC50 was found to be 1.5 µM. This compound also registered a CC50 in series [3] of 1700 µM. Besides, the selectivity ratio in series [4] is 1130.

`Cc1cn([C@H]2C[C@H](N=[N+]=[N-])[C@@H](CO)O2)c(=O)[nH]c1=O` [ZIDOVUDINE]: in series [1], the “inhibition (INH)” value came to 94%. Further, the EC50 in series [2] stood at 0.05 µM. This compound registered a CC50 in series [3] of 126 µM. For the same compound, in series [4], the selectivity ratio was found to be 2520.

In the case of `NNC(=O)c1cn(COCCO)c2ccc(Cl)cc2c1=O`, the “inhibition (INH)” value in series [1] turned out to be 99%. In series [2], the EC50 came to 2.5 µM. This compound also showed a CC50 in series [3] of 2400 µM. The selectivity ratio in series [4] is 960.

As for `CCOC(=O)c1cn(COCCO)c2ccc(F)cc2c1=O`, the “inhibition (INH)” value in series [1] was determined as 30%. Moreover, the EC50 in series [2] is 83.3 µM. In series [3], this compound yielded a CC50 of 1500 µM. Moreover, the selectivity ratio in series [4] was 18.

In the case of `O=C(NCc1ccccc1)c1cn(COCCO)c2ccc(F)cc2c1=O`, the “inhibition (INH)” value in series [1] is given as 90%. In addition, the EC50 in series [2] is 2.8 µM. This compound also displayed a CC50 in series [3] of 2800 µM. Also, the selectivity ratio in series [4] was 1000.

On to `NNC(=O)c1c[nH]c2ccc(Cl)cc2c1=O`, for which the “inhibition (INH)” value in series [1] came out at 29%. Moreover, in series [2], the EC50 came to 86 µM. Further, the midpoint of cytotoxicity in series [3], the CC50, lay at 1230 µM. In series [4], the selectivity ratio came to 14.

As usually defined, the EC50 is the concentration that produces a half-maximal response. As usually defined, the CC50 is the concentration at which the toxic effect on the cells reaches its halfway point. The low end stands for harm at low concentration, the high end for better tolerance by the cells.

(Values after ChEMBL document CHEMBL1152418, “Synthesis, antiviral activity and molecular modeling of oxoquinoline derivatives” (Bioorg Med Chem, 2009).)
